From ChEMBL document CHEMBL4376891, “Benzenesulfonamide Derivatives as Calcium/Calmodulin-Dependent Protein Kinase Inhibitors and Antiviral Agents against Dengue and Zika Virus Infections” (J Med Chem, 2020) come the findings set out here.

The source made the active and inactive calls. The calls are words filed in the database; no cut-off is given here.

The subject of assay [1] is Zika virus. The experiment in a line: Antiviral activity against Zika virus infected in Stat1-/- mouse assessed as reduction in viral load at 4 to 8mg/kg/day, po dosed immediately following viral infection followed by daily dosing for 3 days. In kind it is functional, organism-based. In a few lines: (§1)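 Stat1-/- mice infected with DENV-2 NGC-N (1x10⁵ PFU iv) or ZIKV PRVABC59 (5x10⁴ PFU sc, footpad), with oral dosing or PBS starting immediately. Serum was taken from the submandibular vein on day 3 post-infection. Viremia was measured by plaque assay and reported as individual values and mean; n = 5.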

In assay [2] the test system is dengue virus type 2. The experiment in a line: Antiviral activity against DENV-2 NGC-N infected in Stat1-/- mouse assessed as time delay in mouse mortality at 2 mg/kg/day, po dosed immediately following viral infection followed by daily dosing for 6 days (reference value: 9 days). It is filed as functional.
In assay [3] the test system is dengue virus type 2. The experiment in a line: Antiviral activity against DENV-2 NGC-N infected in Stat1-/- mouse assessed as improvement in mouse survival by measuring median survival time at 2 mg/kg, po dosed 8 hrs after infection and ending at day 6 after infection (8 hrs delay) (reference value: 10 days). It is filed as functional.
Assay [4] deals with Zika virus. The experiment in a line: Antiviral activity against Zika virus infected in human BE(2)-C cells assessed as NS3 protein expression at 3.125 uM incubated for 48 hrs by Western blot analysis (reference value: 100%). It is filed as functional. In a few lines:
(§2)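 BE(2)C cells were infected with ZIKV PRVABC59 at MOI 0.1 for 48 h, with or without compound at increasing concentrations. Viral protein was immunoblotted with actin as loading control. The band-density ratio was given as % of the solvent control. Mean ± SD, 3 independent experiments.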

In assay [5] the test system is Zika virus. Kind of assay: Antiviral activity against Zika virus infected in human BE(2)-C cells assessed as NS3 protein expression at 0.78 uM incubated for 48 hrs by Western blot analysis (reference value: 100%). In kind it is functional. In a few lines: as §2
(A western blot detects proteins with antibodies after separation by electrophoresis.)

In assay [6] the test system is dengue virus type 2. Kind of assay: Antiviral activity against Dengue virus 2 infected in human BE(2)-C cells assessed as suppression of viral-induced CaMKIIalpha activation at 3.125 uM incubated for 4 hrs by confocal microscopy. It is filed as functional, organism-based.
Assay [7] deals with dengue virus type 2. The experiment in a line: Antiviral activity against eGFP-fused Dengue virus 2 infected in human BE(2)-C cells assessed as viral infection level by measuring intensity of eGFP emission from infected cells at 1.56 uM incubated for 24 hrs relative to control. In kind it is functional. In a few lines: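 BE(2)C cells, in RPMI 1640 with 10% FBS, were infected with DENV-2-eGFP reporter virus (MOI 1) for 24 h with or without compound, using DMSO as solvent control. Cells were fixed in 4% paraformaldehyde and stained with Hoechst, then imaged by high-content analysis. eGFP intensity per cell number is given as % of solvent control. Values are means of 3 experiments.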

Assay [8] has as its system Zika virus. Kind of assay: Antiviral activity against Zika virus infected in human BE(2)-C cells transfected with shCaMKIIalpha assessed as NS3 protein expression at 3.125 uM incubated for 48 hrs by Western blot analysis (reference value: 100%). In kind it is functional.
Assay [9] concerns Zika virus. The experiment in a line: Antiviral activity against Zika virus infected in human BE(2)-C cells assessed as reduction inNS3 protein expression at 3.125 to 6.25 uM treated during 0 to 3 hrs post infection by Western blot analysis. In kind it is functional, organism-based. In a few lines: (§3)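 Time-of-addition design: BE(2)C cells were infected with DENV-2 or ZIKV at MOI 1. Compound at 3.125 or 6.25 μM was present either during adsorption (0–3 hpi) or afterward (3–24 hpi). Viral protein was immunoblotted against actin, with the ratio as % of the solvent control.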

Assay [10] deals with dengue virus type 2. Kind of assay: Antiviral activity against Dengue virus 2 infected in human BE(2)-C cells assessed as reduction in NS3 protein expression at 3.125 to 6.25 uM treated during 3 to 24 hrs post infection by Western blot analysis. In kind it is functional, organism-based. In a few lines:
as §3

Assay [11] has as its system Zika virus. Kind of assay: Antiviral activity against Zika virus infected in human BE(2)-C cells assessed as reduction in NS3 protein expression at 3.125 to 6.25 uM treated during 3 to 24 hrs post infection by Western blot analysis. It is filed as functional, organism-based. In a few lines: as §3
The test system of assay [12] is dengue virus type 2. Kind of assay: Antiviral activity against DENV-2 NGC-N infected in Stat1-/- mouse assessed as overall mouse survival at 4 mg/kg, po dosed immediately following viral infection followed by daily dosing for 6 days (reference value: 0%). In kind it is functional. To be noted: 144 h.
The subject of assay [13] is Influenza A virus. The experiment in a line: Antiviral activity of Influenza A virus (H1N1) infected in human HMC3 cells assessed as reduction in nucleoprotein protein expression at 0.781 to 12.5 uM incubated for 24 hrs by immunofluorescence microscopy. In kind it is functional, organism-based.
For assay [14], the system named is dengue virus type 2. The experiment in a line: Antiviral activity against Dengue virus 2 infected in human BE(2)-C cells transfected with shLacZ assessed as NS3 protein expression at 3.125 uM incubated for 48 hrs by Western blot analysis (reference value: 100%). In kind it is functional.
The test system of assay [15] is dengue virus type 2. Kind of assay: Antiviral activity against Dengue virus 2 infected in human BE(2)-C cells assessed as reduction in NS3 protein expression at 3.125 to 6.25 uM treated during 0 to 3 hrs post infection by Western blot analysis. It is filed as functional, organism-based. In a few lines:
as §3

The test system of assay [16] is Zika virus. The experiment in a line: Antiviral activity against fluorescently labeled Zika virus infected in human BE(2)-C cells at 3.125 uM by confocal microscopy. It is filed as functional, organism-based. In a few lines: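 DENV-2 or ZIKV was concentrated and labeled with atto-647N dye. BE(2)C cells were pretreated with solvent or 3.125 µM, then incubated at 37 °C with labeled DENV-2 for 30 min or ZIKV for 60 min. Cells were fixed in 4% paraformaldehyde, membranes stained with WGA-488, and intracellular virus signal imaged by confocal microscopy.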

The test system of assay [17] is dengue virus type 2. Kind of assay: Antiviral activity against DENV-2 NGC-N infected in Stat1-/- mouse assessed as improvement in mouse survival by measuring median survival time at 4 mg/kg, po dosed 8 hrs after infection and ending at day 6 after infection (8 hrs delay) (reference value: 10 days). In kind it is functional.
Assay [18] deals with dengue virus type 2. Kind of assay: Antiviral activity against Dengue virus 2 infected in human BE(2)-C cells assessed as NS3 protein expression incubated for 48 hrs by Western blot analysis. It is filed as functional, organism-based. In a few lines:
(§4)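 BE(2)C neuroblastoma cells in RPMI 1640 with 10% FBS were infected with DENV-2 PL046 at MOI 0.1 for 48 h, without or with compound at increasing concentrations. NS3 was immunoblotted with actin as loading control. The NS3:actin densitometry ratio was expressed as % of the DMSO control. Mean ± SD of 3 independent experiments.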

For assay [19], the system named is dengue virus type 2. Kind of assay: Antiviral activity against Dengue virus 2 infected in human BE(2)-C cells assessed as NS3 protein expression at 0.78 uM incubated for 48 hrs by Western blot analysis (reference value: 100%). In kind it is functional. In a few lines: as §4
Assay [20] concerns dengue virus type 2. Kind of assay: Antiviral activity against DENV-2 NGC-N infected in Stat1-/- mouse assessed as reduction in viral load at 4 to 8mg/kg/day, po dosed immediately following viral infection followed by daily dosing for 3 day. It is filed as functional, organism-based. In a few lines: as §1
Assay [21] relates to Zika virus. The experiment in a line: Antiviral activity against Zika virus infected in human BE(2)-C cells assessed as NS3 protein expression at 1.56 uM incubated for 48 hrs by Western blot analysis (reference value: 100%). It is filed as functional. In a few lines:
as §2

Assay [22] concerns Zika virus. The experiment in a line: Antiviral activity against Zika virus infected in human BE(2)-C cells assessed as NS3 protein expression at 0.39 uM incubated for 48 hrs by Western blot analysis (reference value: 100%). It is filed as functional. In a few lines:
as §2

In the case of `COc1ccc(S(=O)(=O)N(CCCC(=O)C2CCCCCC2)c2ccccc2)cc1`, the outcome in [1], in assay [6], in assay [13], in assay [16] and in [20] was Active. Also, in assay [2], the Time turned out to be 15 days. For the same compound, the MST worked out at 14 days in [3] and 22 days in assay [17]. Also, the Activity in assay [4] was 49.7%; in [5], 89.6%; in [7], 31.8%; in assay [8], 101%; in [9], “Dose-dependent effect”; in assay [14] it was 62.2%. The Activity entry in assay [15] is “Dose-dependent effect”; in [18], “Dose-dependent effect”; in assay [19], 85.4%; in [21], 62.2%; in assay [22] it was 97.7%. In addition, the outcome in [10] and in assay [11] was inactive. Further, in [12], the survival at 4 mg/kg came out at 60%.
